CAL PDZ FP-1 = blocks peptide binding to human CAL PDZ domain; purified CAL PDZ, TMR-peptide fluorescence polarization, 1 h; inhibition, % at 20 µM; Q9HD26; hit rate 0.02% among 330,000;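 active means highest replicate inhibition of at least 40%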;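 further: plate controls were DMSO neutral control wells for no effect and unlabeled competitor peptide control wells for full effect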
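Material: tagged CAL PDZ domain; buffer or medium: 25 mM sodium phosphate pH 7.4, 150 mM NaCl, TCEP, IgG, Thesit; compound dosing: single point, 20 µM; schedule: 1 h incubation at room temperature before polarization reading; measured by: FP readout, S and P plane fluorescence; read-out basis: percent inhibition from loss of millipolarization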
PKA-R2B activ = PKA-R2B complex activation; P22694+P31323; PKA-R2B holoenzyme dissociation, Cy5-IP20 fluorescence polarization; R2B truncated from residue 108, S112A mutant; 0% DMSO only, 100% 113 µM cGMP; activation, % at 11.4 µM; hit rate 0.079% among 340,000; AID 504700;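 active means activation above a cutoff set at the mean over all compounds plus 3 SD, cut at about 18% in these data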;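 further: higher means more holoenzyme dissociation and a rise in polarization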
PKA-R1A act = PKA-R1A complex activation. activation, % at 11.4 µM. PKA-R1A dissociation, Cy5-IP20 fluorescence polarization; scaled: DMSO 0%, 113 µM cGMP 100%. hit rate 0.083% among 340,000. P00514+P68181;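 active means percent activation above the mean of all tested compounds plus 3 SD, cut at about 19% in these data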;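 further: higher means more PKAc released from R1A so a rise in polarization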
CAL PDZ FP-2 = blocks peptide binding to the human CAL PDZ domain | inhibition, % at 24.9 µM | AID 602252 | purified CAL PDZ, TMR-peptide fluorescence polarization, 1 h | hit rate 0.92% among 300,000 | Q9HD26;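 active means mean inhibition of at least 30% with at least half of replicates also reaching 30%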;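 further: 0% = DMSO neutral control and 100% = excess unlabeled competitor peptide PRC23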
NTR1 agonist = NTR1 (human) agonism. activation, % at 20 µM. NTR1-U2OS beta-arrestin-GFP spot imaging, agonist mode. hit rate 0.17% among 330,000;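 active means activation at or above 40% of the spot to cytoplasm intensity ratio, with at least 20 cells analyzed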;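 further: 0% = DMSO without peptide and 100% = 100 nM NTR1 peptide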
Target sequence (P30989 whole entry, looked up): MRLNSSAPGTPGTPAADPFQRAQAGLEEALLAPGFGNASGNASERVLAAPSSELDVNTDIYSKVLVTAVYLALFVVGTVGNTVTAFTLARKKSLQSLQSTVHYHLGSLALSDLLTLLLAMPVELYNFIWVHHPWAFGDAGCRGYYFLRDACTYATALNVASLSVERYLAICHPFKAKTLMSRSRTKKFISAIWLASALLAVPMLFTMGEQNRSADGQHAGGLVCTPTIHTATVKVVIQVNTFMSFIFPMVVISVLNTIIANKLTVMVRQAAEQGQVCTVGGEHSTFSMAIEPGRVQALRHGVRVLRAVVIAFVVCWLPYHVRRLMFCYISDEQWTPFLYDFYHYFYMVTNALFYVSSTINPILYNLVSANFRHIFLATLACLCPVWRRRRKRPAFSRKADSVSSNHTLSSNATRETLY
dFosB activator = enhances mouse delta FosB homodimer DNA binding | P13346 | purified delta FosB, TAMRA-CDK5 oligo fluorescence polarization; percent of positive-control signal above neutral wells | activation, % at 25 µM | hit rate 0.99% among 340,000 | AID 493131;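 active means mean activation above about 17%, with every replicate also reaching it, limit read from the data, passing the limit was not always enough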
* hit, by the source's call; . = no result given; + = active, no number. Only some compounds are listed: those with a hit (about 2% of all), similar ones and a draw of the others.

SMILES | CAL PDZ FP-1 | PKA-R2B activ | PKA-R1A act | CAL PDZ FP-2 | NTR1 agonist | dFosB activator
O=C(NC1CCOC1=O)c1ccccc1 (centres undefined) | -1 | -7 | -1 | . | . | 0
CCn1nc(NS(=O)(=O)c2ccccc2[N+](=O)[O-])c2cc3ccc(C)cc3nc21 | -1 | 2 | 6 | . | 0 | -4
COc1cc2nc(NCCCN3CCN(C)CC3)n3nc(-c4ccccc4)nc3c2cc1OC | 0 | 1 | -1 | -11 | 0 | 166*
COc1ccccc1OCC(=O)NCCS(=O)(=O)N1CCN(c2ccc(F)cc2)CC1 | 0 | 2 | 2 | 54* | 1 | -14
O=C(NCc1ccccn1)NC12CC3CC(CC(C3)C1)C2 | 0 | 3 | 4 | 76* | 0 | 3
O=S(=O)(c1ccccc1)c1nc(-c2ccco2)oc1N1CCCCC1 | -1 | 4 | 6 | 42* | 1 | -5
O=C(Nc1ccc(NC(=O)c2cccs2)cc1)c1ccc2c(c1)OCCO2 | -2 | 3 | 5 | . | -1 | 17*
CCCCNC(=O)C1CCC(CNc2nc(=S)[nH]c3ccccc23)CC1 (centres undefined) | 0 | -1 | 6 | 2 | -1 | -3
O=C(NCCc1ccccc1)c1ccc(NC(=O)c2cccnc2)cc1 | 0 | 1 | 2 | -2 | 0 | -13
O=C(CNc1ccccc1F)N/N=C/C1CC=CCC1 (centres undefined) | -2 | -13 | 1 | 58* | -1 | 4
COC(=O)/C(=C/Nc1ccc(O)cc1)[N+](=O)[O-] | 0 | 5 | 1 | 66* | -2 | -2
CC(Sc1ccccc1)C(=O)NCC1COc2ccccc2O1 (centres undefined) | -2 | 6 | -6 | -1 | 2 | -7
COc1ccc(Nc2nc(N3CCCC3)nc3ccccc23)c(OC)c1 | -3 | -4 | 14 | -2 | 8 | 39*
COc1ccc(COC(=O)C2CC(=O)N(Cc3ccccc3)C2)cc1 (centres undefined) | 0 | 0 | 0 | + | -2 | 6
COc1ccc(CNC(=O)Nc2cccc(Cl)c2)cc1 | 0 | -17 | -4 | -6 | 0 | 24*
Cc1c(C(=O)NCc2ccccc2CN2CCCC2)oc2ccc(F)cc12 | -2 | 5 | -12 | 0 | 2 | -3
Cc1cc2c(cc1C)NC(=O)C(C)CN2 (centres undefined) | . | 9 | 7 | . | . | .
CCCCN(C(=O)c1c(-c2ccccc2)noc1C)c1c(N)n(CCC)c(=O)[nH]c1=O | 1 | 0 | -6 | . | 2 | -3
NC(=O)C1c2ccccc2Oc2ccccc21 | . | 6 | -1 | 75* | 1 | -2
CSc1cccc(N2CC(C(=O)Nc3ccccc3N3CCCC3)CC2=O)c1 (centres undefined) | -3 | -3 | 9 | 1 | 1 | -12
O=[N+]([O-])c1cccc(S(=O)(=O)Nc2ccc3cn[nH]c3c2)c1 | 0 | -2 | 12 | + | 0 | 2
O=C(COC(=O)c1cc(=O)[nH]c2ccccc12)NCc1ccc(F)cc1 | -1 | -2 | -5 | 1 | 0 | -10
CCOC(=O)NC(=O)/C(N=Nc1ccc(C(F)(F)F)cc1)=C(\C)O | 0 | 1 | 3 | 45* | 0 | 4
CCn1ccnc1CN(C)C(=O)c1ccc(OC2CCN(CCc3ccccc3)CC2)cc1 | 0 | -4 | 3 | -6 | 0 | -2
C[C@@H]1CN([C@H](C)CO)C(=O)c2cc(C#CC(C)(C)O)cnc2O[C@@H]1CN(C)C(=O)C1CC1 | . | -8 | -7 | . | . | .
SMILES | CAL PDZ FP-1 | PKA-R2B activ | PKA-R1A act | CAL PDZ FP-2 | NTR1 agonist | dFosB activator
CN(CCC1CCOCC1)C(=O)CC1C(=O)NCCN1Cc1ccoc1 (centres undefined) | 1 | -11 | 0 | -3 | 3 | 1
O=C(Cn1c(=O)oc2cc(S(=O)(=O)N3CCCC3)ccc21)Nc1ccccc1Br | -1 | -4 | -6 | 61* | 0 | -3
C/C(=N\NC(=O)c1nnn(-c2nonc2N)c1CSc1ccc(Cl)cc1)c1ccco1 | -3 | -14 | 1 | -7 | 0 | -1
CC(C)NC(=O)CSc1nnc(CNC(=O)OC(C)(C)C)n1C | 0 | -5 | -8 | 84* | 0 | 6
Cc1ccc(C)c(S(=O)(=O)N2CCN(C(=O)CN3C(=O)NC(C)(C)C3=O)CC2)c1 | 0 | -7 | -3 | -5 | -2 | -10
CCOc1ccc(-n2c(=O)c3c(C)c(C)sc3n(CC(=O)NCc3ccco3)c2=O)cc1 | . | -5 | 0 | -4 | 1 | 8
CCOCC(=O)Nc1cccc(OC)c1 | -1 | -9 | 7 | 66* | 0 | -10
O=C(NNc1ncnc2sccc12)c1ccc(Cl)cc1 | 0 | . | . | . | -1 | 0
C/C(CC(=O)Nc1ccc2c(c1)OCCO2)=N\NC(=O)COc1ccc(C)cc1 | -1 | -3 | -2 | -1 | 0 | -9
CCCNC(=O)COc1ccc2c(=O)c(Oc3ccccc3F)coc2c1 | -1 | 1 | -3 | 4 | 0 | 1
COc1ccc(CC(=O)Nc2cccc(-c3ccc4nncn4n3)c2)cc1OC | -4 | 5 | -10 | -6 | 1 | 63*
CCn1c(C)c(C)c2cc(C(=O)N3CCc4ccccc4C3)ccc21 | -2 | -6 | -15 | -3 | 5 | 19*
CC1CN(C(=O)COC(=O)c2cccc(S(=O)(=O)N3CCc4ccccc43)c2)CC(C)O1 (centres undefined) | 19 | -2 | 1 | 59* | 0 | -7
Cc1ccc(S(=O)(=O)NCCNS(=O)(=O)c2ccc(C)cc2)cc1 | . | 5 | -7 | 56* | 0 | -2
CCOC(=O)N1CCN(C(=O)Cn2nc(C)n3nc(-c4ccc(CC)cc4)cc3c2=O)CC1 | -2 | 1 | -8 | 2 | 0 | 1
CSCCC(NC(N)=O)C(=O)NCc1ccccc1Cl (centres undefined) | . | -2 | 5 | 38* | -3 | 1
CCOc1ccccc1C=C1SC(=S)NC1=O | 0 | 1 | 5 | -4 | . | -5
CCn1cc(C(=O)NC2CCCCCC2)c2cc(OC)c(OC)cc2c1=O | -1 | -7 | -8 | 48* | -2 | -2
Cc1cc(C(C)(C)C)cc(S(=O)(=O)Nc2ccc(O)c(C(=O)O)c2)c1C | -2 | -17 | 0 | -3 | 1 | 0

Screens from PubChem BioAssay.
